IDH1 R132H inh = inhibitors of IDH1 R132H reductase, primary screen, biochemical, plate reader, single point | Isocitrate dehydrogenase [NADP] cytoplasmic (Homo sapiens), O75874 | diaphorase/resazurin fluorescence, 60 min | inhibition, % at 10 µM | 0.18% of 70,000 active | AID 624101, 2012; in the data active = inhibition above about 34%; inconclusive = no clear call, values can overlap the other calls; inactive = below about 11%
Target sequence (O75874 whole entry R132H): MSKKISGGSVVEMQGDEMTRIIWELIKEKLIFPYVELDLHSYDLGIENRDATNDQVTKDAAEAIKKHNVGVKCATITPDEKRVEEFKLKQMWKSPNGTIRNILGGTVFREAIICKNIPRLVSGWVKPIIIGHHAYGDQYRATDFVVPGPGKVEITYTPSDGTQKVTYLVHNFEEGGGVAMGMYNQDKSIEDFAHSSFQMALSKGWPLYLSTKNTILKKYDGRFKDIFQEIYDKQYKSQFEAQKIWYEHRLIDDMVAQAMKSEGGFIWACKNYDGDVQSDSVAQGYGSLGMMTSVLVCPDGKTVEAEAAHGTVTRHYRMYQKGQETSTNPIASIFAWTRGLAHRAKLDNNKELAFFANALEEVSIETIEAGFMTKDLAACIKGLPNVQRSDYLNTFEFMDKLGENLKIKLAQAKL
KDM4C inh = inhibitors of GASC-1 (KDM4C) histone demethylase, primary screen, biochemical, single concentration HTS | inhibition, % at 12.5 µM | Lysine-specific demethylase 4C (Homo sapiens), Q9H3R0 | 0.15% of 96,000 active | GST-KDM4C 2-372, H3K9me3 peptide, LANCE TR-FRET;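 active = mean replicate inhibition above about 25%, with at least 55% of replicates also reaching it, limit read from the data, passing the limit was not always enough; inconclusive = only one of those two conditions met; inactive = neither condition met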
Target sequence (Q9H3R0 2-372 limits assumed): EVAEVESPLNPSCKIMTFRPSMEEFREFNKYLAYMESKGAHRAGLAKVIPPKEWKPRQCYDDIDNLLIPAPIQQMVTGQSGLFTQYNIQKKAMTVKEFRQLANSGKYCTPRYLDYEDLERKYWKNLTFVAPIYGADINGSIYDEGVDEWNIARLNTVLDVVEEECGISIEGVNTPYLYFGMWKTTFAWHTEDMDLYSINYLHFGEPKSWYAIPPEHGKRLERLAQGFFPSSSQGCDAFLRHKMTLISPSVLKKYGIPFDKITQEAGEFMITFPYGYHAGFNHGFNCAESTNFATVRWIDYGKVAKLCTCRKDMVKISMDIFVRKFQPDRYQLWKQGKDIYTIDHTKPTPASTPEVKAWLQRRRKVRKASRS
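Test system – GST-tagged GASC-1 (JMJD2C) catalytic fragment, aa 2-372 · Medium – HEPES buffer, pH 7.5, plus ascorbate · Reagent – H3K9me3 peptide with Fe(II)/2OG · Compound – one test concentration per compound · Timing – 30 min reaction, 60 min detection, RT · Technique – TR-FRET with Eu antibody and ULight streptavidin, EDTA stop · Read-out basis – inhibition from TR-FRET ratio decrease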
T cruzi growth-1 = T. cruzi intracellular proliferation inhibitors, primary screen, cell-based, beta-gal Tulahuen parasites, NIH3T3 host, luminescence; T. cruzi beta-gal in NIH3T3, GalScreen luminescence, 90 h; inhibition, % at 8.34 µM; 5.9% of 77,000 active; AID 624255, 2012;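 active = mean inhibition above about 93%, with at least 55% of replicates each passing it, limit read from the data, passing the limit was not always enough; inconclusive = only one of those two conditions holds; inactive = neither condition holds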
T cruzi growth-2 = T. cruzi intracellular proliferation inhibitors, confirmation, cell-based, NIH3T3 host, beta-gal parasite, luminescence, cherry-pick. shares compounds with T cruzi growth-1. T. cruzi beta-gal in NIH3T3, GalScreen luminescence, 90 h. inhibition, % at 8.35 µM. 72% of 5,600 active. AID 651739, 2012;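 active = mean replicate inhibition above about 95% and at least 55% of replicates individually reaching it, limit read from the data; inconclusive = only one of the two criteria is met; inactive = neither criterion is met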
T cruzi growth-3 = inhibitors of intracellular T. cruzi replication, confirmation, NIH3T3 host cells, beta-gal parasites, cherry-pick, set 2; shares compounds with T cruzi growth-1; 21% of 5,600 active; T. cruzi beta-gal in NIH3T3, GalScreen luminescence, 90 h; inhibition, % at 2.09 µM; AID 651740, 2012;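 active = mean inhibition above about 95%, with at least 55% of replicates also reaching it, limit read from the data; inconclusive = meets just one of the two conditions; inactive = meets neither condition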
NIH3T3 tox = cytotoxicity in mouse NIH/3T3 fibroblasts, confirmation, cytotoxicity control for T. cruzi proliferation inhibitor project, cell-based, cherry-pick, single point | 14% of 5,600 active | NIH/3T3 viability, CellTiter-Glo ATP luminescence, 90 h | cytotoxicity (signal decrease), % at 8.35 µM | shares compounds with T cruzi growth-1 | AID 651742, 2012;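 active = mean signal decrease across replicates above about 35% based on untreated-well scatter, with enough replicates individually passing, limit read from the data; inconclusive = no rule stated though some were filed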
NIH3T3 tox 2 = NIH/3T3 fibroblast cytotoxicity, confirmation, cytotoxicity control, cell-based, cherry-pick, single point, set 2; NIH/3T3 viability, CellTiter-Glo ATP luminescence, 90 h; AID 651744, 2012; inhibition, % at 24.9 µM; 56% of 5,600 active; shares compounds with T cruzi growth-1;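 active = mean loss of cell viability signal at or above a set limit, and enough replicates individually reaching it; inconclusive = meets only the mean limit or only the replicate share; inactive = meets neither condition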
Large screens that a line does not name were inactive (follow-up assays come after a bar, where shown). Many of the other results were omitted from the sample, so hits are more common in it than they were.

CC1(C)CC(NC(=O)C(=O)NCC2COc3ccccc3O2)CC(C)(C)N1 (configuration not stated)	none (no result: KDM4C inh, T cruzi growth-1)
Cc1ccccc1-c1ccc([C@H]2[C@H](CO)N3CCCCN(C(=O)CN4CCOCC4)C[C@@H]23)cc1	T cruzi growth-1 102 (no result: IDH1 R132H inh) | T cruzi growth-2 inactive | T cruzi growth-3 inactive | NIH3T3 tox inactive | NIH3T3 tox 2 inactive
Cc1ccccc1S(=O)(=O)N1CC[C@@H]2[C@@H](CO)N(C)c3ccc(-c4cccc(C#N)c4)cc3[C@@H]21	T cruzi growth-1 100 (no result: IDH1 R132H inh) | T cruzi growth-2 99 | T cruzi growth-3 inactive | NIH3T3 tox inactive | NIH3T3 tox 2 61
CCCC#Cc1ccc([C@@H]2[C@H]3CN(S(=O)(=O)c4ccccc4C)CCCCN3[C@H]2CO)cc1	T cruzi growth-1 111 (no result: IDH1 R132H inh) | T cruzi growth-2 96 | T cruzi growth-3 inconclusive | NIH3T3 tox inconclusive | NIH3T3 tox 2 106
COc1ccc([C@H]2OC[C@H]3[C@@H]2CO[C@@H]3c2ccc(O[C@@H]3O[C@H](CO)C(O)[C@H](O)[C@H]3O)c(OC)c2)cc1OC (some centres not stated)	none (no result: KDM4C inh, T cruzi growth-1)
O=C(CN1C(=O)C2C3C=CC(C4CC34)C2C1=O)Oc1ccccc1C(=O)Oc1ccccc1 (configuration not stated)	none (no result: KDM4C inh, T cruzi growth-1)
COc1cccc(-c2ccc([C@@H]3[C@@H](CO)N4CCCCN(S(=O)(=O)c5cccs5)C[C@@H]34)cc2)c1	T cruzi growth-1 96.8 (no result: IDH1 R132H inh) | T cruzi growth-2 inactive | T cruzi growth-3 inactive | NIH3T3 tox inactive | NIH3T3 tox 2 25.0
CCOC(=O)c1c(NC(=O)COc2ccccc2C)sc2c1CCC2	none (no result: KDM4C inh, T cruzi growth-1)
O=C(Nc1ccc(F)cc1)N1CCCCN2[C@H](CO)[C@@H](c3ccc(-c4ccccc4F)cc3)[C@H]2C1	T cruzi growth-1 104 (no result: IDH1 R132H inh, KDM4C inh) | T cruzi growth-2 97 | T cruzi growth-3 inconclusive | NIH3T3 tox 58 | NIH3T3 tox 2 105
C[C@@H]1CN([C@@H](C)CO)C(=O)c2c(c3ccccc3n2C)-c2ccccc2CO[C@@H]1CN(C)S(C)(=O)=O	none
COc1ccc(NC(=O)Nc2ccc3c(c2)C(=O)N([C@H](C)CO)C[C@H](C)[C@H](CN(C)S(=O)(=O)c2cccs2)OCCCC[C@H](C)O3)cc1	T cruzi growth-1 103 | T cruzi growth-2 107 | T cruzi growth-3 inactive | NIH3T3 tox inactive | NIH3T3 tox 2 30
C[C@H](CO)N1C[C@H](C)[C@H](CN(C)C(=O)Cc2ccccn2)Oc2ncc(/C=C/c3ccccc3)cc2C1=O	none
Cc1ccc(S(=O)(=O)N(C)C[C@H]2OCCCC[C@H](C)Oc3ccc(NC(=O)Nc4ccc(C(F)(F)F)cc4)cc3C(=O)N([C@@H](C)CO)C[C@H]2C)cc1	none (no result: IDH1 R132H inh, T cruzi growth-1)
COc1cccc(-c2ccc([C@H]3[C@@H](CO)N4CCCCN(S(=O)(=O)c5cccs5)C[C@@H]34)cc2)c1	none (no result: IDH1 R132H inh)
Cc1ccc(S(=O)(=O)N(C)C[C@@H]2OCCCC[C@@H](C)Oc3ccc(NC(=O)c4ccccc4)cc3C(=O)N([C@@H](C)CO)C[C@H]2C)cc1	T cruzi growth-1 100 | T cruzi growth-2 108 | T cruzi growth-3 inactive | NIH3T3 tox inactive | NIH3T3 tox 2 31
O=C(O)C1C2C=CC(C2)C1C(=O)Nc1cccc([N+](=O)[O-])c1 (configuration not stated)	none (no result: KDM4C inh, T cruzi growth-1)
C[C@@H]1CCCCO[C@@H](CN(C)C(=O)Nc2ccccc2)[C@H](C)CN([C@H](C)CO)C(=O)c2cc(NC(=O)NC3CCCCC3)ccc2O1	T cruzi growth-1 105 | T cruzi growth-2 101 | T cruzi growth-3 inactive | NIH3T3 tox inactive | NIH3T3 tox 2 inactive
CC(Nc1nc2ccccc2n1C)c1cc(Cl)ccc1O (configuration not stated)	none (no result: KDM4C inh, T cruzi growth-1)
CCCC#Cc1ccc2c(c1)O[C@@H](CN(C)Cc1ccncc1)[C@H](C)CN([C@H](C)CO)S2(=O)=O	T cruzi growth-1 117 | T cruzi growth-2 98 | T cruzi growth-3 102 | NIH3T3 tox 72 | NIH3T3 tox 2 105
CC(C)CC#Cc1ccc2c(c1)O[C@@H](CN(C)Cc1cncnc1)[C@@H](C)CN([C@H](C)CO)S2(=O)=O	none
CCn1c(SCC(=O)Nc2cc(C)ccc2OC)nnc1-c1ccc(Cl)cc1	none (no result: KDM4C inh, T cruzi growth-1)
C[C@H]1CN([C@@H](C)CO)C(=O)Cc2cc(NC(=O)Nc3cccc4ccccc34)ccc2O[C@H]1CN(C)Cc1ccc(Oc2ccccc2)cc1	none
CCn1c(SCC(=O)c2ccc(Cl)cc2Cl)nnc1-c1cccnc1	none (no result: KDM4C inh, T cruzi growth-1)
CO[C@@H]1CN(C)C(=O)c2cc(NS(C)(=O)=O)ccc2OC[C@H](C)N(C(=O)CC2CC2)C[C@H]1C	none
CCC(=O)N1CC[C@@H]2[C@H]1c1cc(-c3ccc(F)cc3)ccc1N(C)[C@H]2CO	T cruzi growth-1 106 (no result: IDH1 R132H inh) | T cruzi growth-2 100 | T cruzi growth-3 inactive | NIH3T3 tox inactive | NIH3T3 tox 2 inactive
Cc1ccc(-c2ccc3c(c2)O[C@@H](CN(C)Cc2ccc(F)cc2)[C@@H](C)CN([C@@H](C)CO)S3(=O)=O)cc1	none
Cc1cc(=O)oc2cc(OCC(=O)Nc3sc4c(c3C#N)CCC4)ccc12	none (no result: KDM4C inh, T cruzi growth-1)
O=S(=O)(c1cccs1)N1CCCCN2[C@H](CO)[C@H](c3ccc(/C=C/c4ccccc4)cc3)[C@H]2C1	none (no result: IDH1 R132H inh)
CC(CC(=O)O)CC(=O)Nc1ccc(C(=O)O)cc1 (configuration not stated)	none (no result: KDM4C inh, T cruzi growth-1)
O=C([C@H]1N[C@H]2c3ccc(C4=CCCCC4)c(=O)n3C[C@H]2[C@@H]1CO)N1CCC(Cc2ccccc2)CC1	none (no result: IDH1 R132H inh)
COc1ccc(S(=O)(=O)N(C)C[C@@H]2OCCCC[C@H](C)Oc3ccc(NC(=O)Nc4ccc5c(c4)OCO5)cc3C(=O)N([C@H](C)CO)C[C@@H]2C)cc1	T cruzi growth-1 103 (no result: IDH1 R132H inh) | T cruzi growth-2 107 | T cruzi growth-3 inactive | NIH3T3 tox inactive | NIH3T3 tox 2 inactive
COc1ccc(N(C(C)C(=O)Nc2ccc(Cl)cc2C)S(C)(=O)=O)cc1 (configuration not stated)	none (no result: KDM4C inh, T cruzi growth-1)
